Source: ChEMBL document CHEMBL4138161, “Discovery of simplified sampangine derivatives as novel fungal biofilm inhibitors” (Eur J Med Chem, 2018)
In brackets after ≈: the same amount, converted by molar mass.

Tests used:
Format in all cases: functional
Nannizzia gypsea = test: Antifungal activity against Microsporum gypseum Cmccfmza after 24 hrs by spectrophotometric analysis
In short: (§1)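 Broth microdilution in RPMI 1640, inoculum 5×10^3 CFU/mL, compounds from 6.4 mg/mL DMSO stocks, 35 ℃ for 24 h. Growth read as OD600; MIC80 taken as lowest concentration giving 80% growth inhibition. Triplicate.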

Nakaseomyces glabratus = test: Antifungal activity against Candida glabrata 537 after 24 hrs by spectrophotometric analysis; settings: Nakaseomyces glabratus, 537, 24 h; in short: as §1
Cryptococcus neoformans = test: Antifungal activity against Cryptococcus neoformans 32609 after 24 hrs by spectrophotometric analysis; settings: Cryptococcus neoformans, 32609, 24 h; in short: as §1
Aspergillus fumigatus = test: Antifungal activity against Aspergillus fumigatus 07544 after 24 hrs by spectrophotometric analysis; settings: Aspergillus fumigatus, 07544, 24 h; in short: as §1
Trichophyton rubrum = test: Antifungal activity against Trichophyton rubrum Cmccftla after 24 hrs by spectrophotometric analysis; in short: as §1
Candida parapsilosis = test: Antifungal activity against Candida parapsilosis 22019 after 24 hrs by spectrophotometric analysis; settings: Lodderomyces parapsilosis, 22019, 24 h; in short: as §1
Candida albicans = test: Antifungal activity against Candida albicans SC5314 after 24 hrs by spectrophotometric analysis; settings: SC5314, 24 h; in short: as §1

| Structure (SMILES) | MIC80 (Nannizzia gypsea) | MIC80 (Nakaseomyces glabratus) | MIC80 (Cryptococcus neoformans) | MIC80 (Aspergillus fumigatus) | MIC80 (Trichophyton rubrum) | MIC80 (Candida parapsilosis) | MIC80 (Candida albicans) |
| --- | --- | --- | --- | --- | --- | --- | --- |
| Cc1ccnc2cc3cc([N+](=O)[O-])sc3cc12 | > 64 µg/mL | 16 µg/mL (≈ 65.5 µM) | > 64 µg/mL | > 64 µg/mL | 4 µg/mL (≈ 16.4 µM) | > 64 µg/mL | > 64 µg/mL |
| CCCc1cnc2c(c1)C(=O)c1sc([N+](=O)[O-])cc1C2=O | 1 µg/mL (≈ 3.31 µM) | 4 µg/mL (≈ 13.2 µM) | 0.5 µg/mL (≈ 1.65 µM) | 4 µg/mL (≈ 13.2 µM) | 1 µg/mL (≈ 3.31 µM) | 4 µg/mL (≈ 13.2 µM) | 2 µg/mL (≈ 6.62 µM) |
| Cc1ccnc2c1[C@H](O)c1sc([N+](=O)[O-])cc1[C@H]2O (relative stereo) | > 64 µg/mL | > 64 µg/mL | > 64 µg/mL | > 64 µg/mL | > 64 µg/mL | > 64 µg/mL | > 64 µg/mL |
| Cc1ccnc2c1C(=O)c1scc(N)c1C2=O | > 64 µg/mL | > 64 µg/mL | > 64 µg/mL | > 64 µg/mL | > 64 µg/mL | > 64 µg/mL | 32 µg/mL (≈ 131 µM) |
| Cc1ccnc2c1C(=O)c1ccn(C)c1C2=O | > 64 µg/mL | > 64 µg/mL | > 64 µg/mL | > 64 µg/mL | > 64 µg/mL | > 64 µg/mL | > 64 µg/mL |
| O=C1c2cc([N+](=O)[O-])sc2C(=O)c2cccnc21 | 0.5 µg/mL (≈ 1.92 µM) | 1 µg/mL (≈ 3.84 µM) | 0.5 µg/mL (≈ 1.92 µM) | 1 µg/mL (≈ 3.84 µM) | 0.5 µg/mL (≈ 1.92 µM) | 2 µg/mL (≈ 7.69 µM) | 0.5 µg/mL (≈ 1.92 µM) |
| O=C1c2cc([N+](=O)[O-])sc2C(=O)c2c(-c3ccccc3)ccnc21 | 4 µg/mL (≈ 11.9 µM) | 16 µg/mL (≈ 47.6 µM) | 4 µg/mL (≈ 11.9 µM) | 32 µg/mL (≈ 95.1 µM) | 8 µg/mL (≈ 23.8 µM) | 8 µg/mL (≈ 23.8 µM) | 8 µg/mL (≈ 23.8 µM) |
| Cc1ccc(C(C)c2ccnc3c2C(=O)c2sc([N+](=O)[O-])cc2C3=O)o1 (stereo not drawn) | 1 µg/mL (≈ 2.71 µM) | > 64 µg/mL | 0.25 µg/mL (≈ 0.679 µM) | 32 µg/mL (≈ 86.9 µM) | 1 µg/mL (≈ 2.71 µM) | > 64 µg/mL | > 64 µg/mL |
| CCCCc1cnc2c(c1)C(=O)c1sc([N+](=O)[O-])cc1C2=O | 1 µg/mL (≈ 3.16 µM) | 4 µg/mL (≈ 12.6 µM) | 0.5 µg/mL (≈ 1.58 µM) | 4 µg/mL (≈ 12.6 µM) | 1 µg/mL (≈ 3.16 µM) | 4 µg/mL (≈ 12.6 µM) | 2 µg/mL (≈ 6.32 µM) |
| Cc1ccnc2c1C(=O)c1sc(N)cc1C2=O | > 64 µg/mL | > 64 µg/mL | > 64 µg/mL | > 64 µg/mL | 8 µg/mL (≈ 32.7 µM) | > 64 µg/mL | > 64 µg/mL |

The next lines start with the values.

| MIC80 (Nannizzia gypsea) | MIC80 (Nakaseomyces glabratus) | MIC80 (Cryptococcus neoformans) | MIC80 (Aspergillus fumigatus) | MIC80 (Trichophyton rubrum) | MIC80 (Candida parapsilosis) | MIC80 (Candida albicans) | Structure (SMILES) |
| --- | --- | --- | --- | --- | --- | --- | --- |
| 16 µg/mL (≈ 36.1 µM) | > 64 µg/mL | 8 µg/mL (≈ 18 µM) | > 64 µg/mL | 8 µg/mL (≈ 18 µM) | > 64 µg/mL | 32 µg/mL (≈ 72.2 µM) | CC(C)(C)OC(=O)N1CCC(c2ccnc3c2C(=O)c2sc([N+](=O)[O-])cc2C3=O)CC1 |
| 4 µg/mL (≈ 10.4 µM) | > 64 µg/mL | 4 µg/mL (≈ 10.4 µM) | > 64 µg/mL | 4 µg/mL (≈ 10.4 µM) | > 64 µg/mL | 32 µg/mL (≈ 82.8 µM) | CC(C)(C)OC(=O)/C=C\c1ccnc2c1C(=O)c1sc([N+](=O)[O-])cc1C2=O |
| 1 µg/mL (≈ 3.16 µM) | 4 µg/mL (≈ 12.6 µM) | 1 µg/mL (≈ 3.16 µM) | 4 µg/mL (≈ 12.6 µM) | 1 µg/mL (≈ 3.16 µM) | 4 µg/mL (≈ 12.6 µM) | 2 µg/mL (≈ 6.32 µM) | CC(C)(C)c1cnc2c(c1)C(=O)c1sc([N+](=O)[O-])cc1C2=O |
| 2 µg/mL (≈ 6.32 µM) | 4 µg/mL (≈ 12.6 µM) | 0.5 µg/mL (≈ 1.58 µM) | 64 µg/mL (≈ 202 µM) | 4 µg/mL (≈ 12.6 µM) | 1 µg/mL (≈ 3.16 µM) | 1 µg/mL (≈ 3.16 µM) | CCCCc1ccnc2c1C(=O)c1sc([N+](=O)[O-])cc1C2=O |
| 4 µg/mL (≈ 12 µM) | 4 µg/mL (≈ 12 µM) | 4 µg/mL (≈ 12 µM) | 8 µg/mL (≈ 24.1 µM) | 1 µg/mL (≈ 3.01 µM) | 4 µg/mL (≈ 12 µM) | 2 µg/mL (≈ 6.02 µM) | CCOC(=O)c1ccnc2c1C(=O)c1sc([N+](=O)[O-])cc1C2=O |
| 2 µg/mL (≈ 6.94 µM) | 0.125 µg/mL (≈ 0.434 µM) | 8 µg/mL (≈ 27.8 µM) | 16 µg/mL (≈ 55.5 µM) | 1 µg/mL (≈ 3.47 µM) | 8 µg/mL (≈ 27.8 µM) | 4 µg/mL (≈ 13.9 µM) | O=Cc1ccnc2c1C(=O)c1sc([N+](=O)[O-])cc1C2=O |
| 4 µg/mL (≈ 10.4 µM) | > 64 µg/mL | 4 µg/mL (≈ 10.4 µM) | 32 µg/mL (≈ 82.8 µM) | 8 µg/mL (≈ 20.7 µM) | 32 µg/mL (≈ 82.8 µM) | 16 µg/mL (≈ 41.4 µM) | CC(C)(C)OC(=O)/C=C/c1ccnc2c1C(=O)c1sc([N+](=O)[O-])cc1C2=O |
| 16 µg/mL (≈ 37 µM) | 16 µg/mL (≈ 37 µM) | 32 µg/mL (≈ 74.1 µM) | 64 µg/mL (≈ 148 µM) | 32 µg/mL (≈ 74.1 µM) | 32 µg/mL (≈ 74.1 µM) | 32 µg/mL (≈ 74.1 µM) | O=C1c2cc([N+](=O)[O-])sc2C(=O)c2c(C(Br)Br)ccnc21 |
| 8 µg/mL (≈ 24.5 µM) | 4 µg/mL (≈ 12.3 µM) | 2 µg/mL (≈ 6.13 µM) | 16 µg/mL (≈ 49 µM) | 16 µg/mL (≈ 49 µM) | 4 µg/mL (≈ 12.3 µM) | 4 µg/mL (≈ 12.3 µM) | O=C1c2cc([N+](=O)[O-])sc2C(=O)c2c(-c3ccco3)ccnc21 |
